Results reported in ChEMBL document CHEMBL5376013, “Design, synthesis and biological evaluation of novel morpholinopyrimidine-5-carbonitrile derivatives as dual PI3K/mTOR inhibitors” (RSC Med Chem, 2024).

Columns and labels:
Type in all cases: functional
Details in all cases: read-out: GI
CCRF-CEM = assay: Antitumor activity against human CCRF-CEM cells assessed as growth inhibition at 10 uM relative to control
How it was run: (§1)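 After drug addition, plates were incubated 48 h at 37 °C under 5% CO2. Adherent cells were fixed with cold TCA (10% final, 60 min, 4 °C) and suspension cells with 16% final TCA. Staining used 0.4% SRB in 1% acetic acid, solubilized in 10 mM trizma, read at A515. Percent growth was calculated from time-zero, control and treated absorbances.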

HL-60 = assay: Antitumor activity against human HL-60 cells assessed as growth inhibition at 10 uM relative to control; how it was run: as §1
K562 = assay: Antitumor activity against human K562 cells assessed as growth inhibition at 10 uM relative to control; how it was run: as §1
MOLT-4 = assay: Antitumor activity against human MOLT-4 cells assessed as growth inhibition at 10 uM relative to control; how it was run: as §1
RPMI-8226 = assay: Antitumor activity against human RPMI-8226 cells assessed as growth inhibition at 10 uM relative to control; how it was run: as §1
SR = assay: Antitumor activity against human SR cells assessed as growth inhibition at 10 uM relative to control
How it was run: (§2)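 Drug exposure 48 h at 37 °C, 5% CO2. Adherent cells fixed with cold TCA (10% final), suspension cells with TCA (16% final). Stained with 0.4% SRB in 1% acetic acid, dissolved in 10 mM Tris, A515. Growth relative to time-zero and untreated control.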

EKVX = assay: Antitumor activity against human EKVX cells assessed as growth inhibition at 10 uM relative to control; how it was run: as §1
HOP-62 = assay: Antitumor activity against human HOP-62 cells assessed as growth inhibition at 10 uM relative to control; how it was run: as §1
HOP-92 = assay: Antitumor activity against human HOP-92 cells assessed as growth inhibition at 10 uM relative to control; how it was run: as §1
NCI-H226 = assay: Antitumor activity against human NCI-H226 cells assessed as growth inhibition at 10 uM relative to control; how it was run: as §1
NCI-H23 = assay: Antitumor activity against human NCI-H23 cells assessed as growth inhibition at 10 uM relative to control; how it was run: as §1
NCI-H322M = assay: Antitumor activity against human NCI-H322M cells assessed as growth inhibition at 10 uM relative to control; how it was run: as §1
NCI-H522 = assay: Antitumor activity against human NCI-H522 cells assessed as growth inhibition at 10 uM relative to control; how it was run: as §1
COLO 205 = assay: Antitumor activity against human COLO 205 cells assessed as growth inhibition at 10 uM relative to control; how it was run: as §1
HCC 2998 = assay: Antitumor activity against human HCC 2998 cells assessed as growth inhibition at 10 uM relative to control; how it was run: as §1
HCT-116 = assay: Antitumor activity against human HCT-116 cells assessed as growth inhibition at 10 uM relative to control; how it was run: as §1
KM12 = assay: Antitumor activity against human KM12 cells assessed as growth inhibition at 10 uM relative to control; how it was run: as §1
SW-620 = assay: Antitumor activity against human SW-620 cells assessed as growth inhibition at 10 uM relative to control; how it was run: as §2
SF-268 = assay: Antitumor activity against human SF-268 cells assessed as growth inhibition at 10 uM relative to control; how it was run: as §1
SF-295 = assay: Antitumor activity against human SF-295 cells assessed as growth inhibition at 10 uM relative to control; how it was run: as §1
SF-539 = assay: Antitumor activity against human SF-539 cells assessed as growth inhibition at 10 uM relative to control; how it was run: as §1
SNB-19 = assay: Antitumor activity against human SNB-19 cells assessed as growth inhibition at 10 uM relative to control; how it was run: as §2
SNB-75 = assay: Antitumor activity against human SNB-75 cells assessed as growth inhibition at 10 uM relative to control; how it was run: as §2
U-251 = assay: Antitumor activity against human U-251 cells assessed as growth inhibition at 10 uM relative to control; how it was run: as §2
LOX IMVI = assay: Antitumor activity against human LOX IMVI cells assessed as growth inhibition at 10 uM relative to control; how it was run: as §1
Malme-3M = assay: Antitumor activity against human Malme-3M cells assessed as growth inhibition at 10 uM relative to control; how it was run: as §1
M14 = assay: Antitumor activity against human M14 cells assessed as growth inhibition at 10 uM relative to control; how it was run: as §1
MDA-MB-435 = assay: Antitumor activity against human MDA-MB-435 cells assessed as growth inhibition at 10 uM relative to control; how it was run: as §1
SK-MEL-28 = assay: Antitumor activity against human SK-MEL-28 cells assessed as growth inhibition at 10 uM relative to control; how it was run: as §2
SK-MEL-5 = assay: Antitumor activity against human SK-MEL-5 cells assessed as growth inhibition at 10 uM relative to control; how it was run: as §2
IGROV-1 = assay: Antitumor activity against human IGROV-1 cells assessed as growth inhibition at 10 uM relative to control; how it was run: as §1
OVCAR-3 = assay: Antitumor activity against human OVCAR-3 cells assessed as growth inhibition at 10 uM relative to control; how it was run: as §1
OVCAR-8 = assay: Antitumor activity against human OVCAR-8 cells assessed as growth inhibition at 10 uM relative to control; how it was run: as §1
NCI/ADR-RES = assay: Antitumor activity against human NCI-ADR-RES cells assessed as growth inhibition at 10 uM relative to control; how it was run: as §1
786-0 = assay: Antitumor activity against human 786-0 cells assessed as growth inhibition at 10 uM relative to control; how it was run: as §1
A498 = assay: Antitumor activity against human A498 cells assessed as growth inhibition at 10 uM relative to control; how it was run: as §1
ACHN = assay: Antitumor activity against human ACHN cells assessed as growth inhibition at 10 uM relative to control; how it was run: as §1
RXF 393 = assay: Antitumor activity against human RXF 393 cells assessed as growth inhibition at 10 uM relative to control; how it was run: as §1
UO-31 = assay: Antitumor activity against human UO-31 cells assessed as growth inhibition at 10 uM relative to control; how it was run: as §2
PC-3 = assay: Antitumor activity against human PC-3 cells assessed as growth inhibition at 10 uM relative to control; how it was run: as §1
DU-145 = assay: Antitumor activity against human DU-145 cells assessed as growth inhibition at 10 uM relative to control; how it was run: as §1
MDA-MB-231 = assay: Antitumor activity against human MDA-MB-231 cells assessed as growth inhibition at 10 uM relative to control; how it was run: as §1
Hs-578T = assay: Antitumor activity against human Hs-578T cells assessed as growth inhibition at 10 uM relative to control; how it was run: as §1
BT-549 = assay: Antitumor activity against human BT-549 cells assessed as growth inhibition at 10 uM relative to control; how it was run: as §1
T47D = assay: Antitumor activity against human T47D cells assessed as growth inhibition at 10 uM relative to control; how it was run: as §2
MDA-MB-468 = assay: Antitumor activity against human MDA-MB-468 cells assessed as growth inhibition at 10 uM relative to control; how it was run: as §1

CSc1nc(Cl)c(C#N)c(-c2ccc(Cl)cc2)n1
inhibition of growth at 10 µM (CCRF-CEM): 26.1% | inhibition of growth at 10 µM (HL-60): < 1% | inhibition of growth at 10 µM (K562): 44.5% | inhibition of growth at 10 µM (MOLT-4): 27.6% | inhibition of growth at 10 µM (RPMI-8226): < 1% | inhibition of growth at 10 µM (SR): 58.5% | inhibition of growth at 10 µM (EKVX): < 1% | inhibition of growth at 10 µM (HOP-62): < 1% | inhibition of growth at 10 µM (HOP-92): < 1% | inhibition of growth at 10 µM (NCI-H226): < 1% | inhibition of growth at 10 µM (NCI-H23): < 1% | inhibition of growth at 10 µM (NCI-H322M): < 1% | inhibition of growth at 10 µM (NCI-H522): < 1% | inhibition of growth at 10 µM (COLO 205): < 1% | inhibition of growth at 10 µM (HCC 2998): < 1% | inhibition of growth at 10 µM (HCT-116): < 1% | inhibition of growth at 10 µM (KM12): < 1% | inhibition of growth at 10 µM (SW-620): < 1% | inhibition of growth at 10 µM (SF-268): < 1% | inhibition of growth at 10 µM (SF-295): < 1% | inhibition of growth at 10 µM (SF-539): < 1% | inhibition of growth at 10 µM (SNB-19): < 1% | inhibition of growth at 10 µM (SNB-75): 26.8% | inhibition of growth at 10 µM (U-251): < 1% | inhibition of growth at 10 µM (LOX IMVI): < 1% | inhibition of growth at 10 µM (Malme-3M): < 1% | inhibition of growth at 10 µM (M14): < 1% | inhibition of growth at 10 µM (MDA-MB-435): < 1% | inhibition of growth at 10 µM (SK-MEL-28): < 1% | inhibition of growth at 10 µM (SK-MEL-5): < 1% | inhibition of growth at 10 µM (IGROV-1): < 1% | inhibition of growth at 10 µM (OVCAR-3): < 1% | inhibition of growth at 10 µM (OVCAR-8): < 1% | inhibition of growth at 10 µM (NCI/ADR-RES): < 1% | inhibition of growth at 10 µM (786-0): < 1% | inhibition of growth at 10 µM (A498): < 1% | inhibition of growth at 10 µM (ACHN): < 1% | inhibition of growth at 10 µM (RXF 393): < 1% | inhibition of growth at 10 µM (UO-31): < 1% | inhibition of growth at 10 µM (PC-3): < 1% | inhibition of growth at 10 µM (DU-145): < 1% | inhibition of growth at 10 µM (MDA-MB-231): < 1% | inhibition of growth at 10 µM (Hs-578T): < 1% | inhibition of growth at 10 µM (BT-549): 11.2% | inhibition of growth at 10 µM (T47D): < 1% | inhibition of growth at 10 µM (MDA-MB-468): < 1%

CSc1nc(-c2ccc(Cl)cc2)c(C#N)c(N2CCOCC2)n1
inhibition of growth at 10 µM (CCRF-CEM): < 1% | inhibition of growth at 10 µM (HL-60): < 1% | inhibition of growth at 10 µM (K562): 19.9% | inhibition of growth at 10 µM (MOLT-4): < 1% | inhibition of growth at 10 µM (RPMI-8226): 17.9% | inhibition of growth at 10 µM (SR): 22.7% | inhibition of growth at 10 µM (EKVX): 15.1% | inhibition of growth at 10 µM (HOP-62): 15.7% | inhibition of growth at 10 µM (HOP-92): 21.1% | inhibition of growth at 10 µM (NCI-H226): 17.5% | inhibition of growth at 10 µM (NCI-H23): 10.8% | inhibition of growth at 10 µM (NCI-H322M): < 1% | inhibition of growth at 10 µM (NCI-H522): 30.2% | inhibition of growth at 10 µM (COLO 205): < 1% | inhibition of growth at 10 µM (HCC 2998): < 1% | inhibition of growth at 10 µM (HCT-116): < 1% | inhibition of growth at 10 µM (KM12): < 1% | inhibition of growth at 10 µM (SW-620): < 1% | inhibition of growth at 10 µM (SF-268): 13.9% | inhibition of growth at 10 µM (SF-295): < 1% | inhibition of growth at 10 µM (SF-539): < 1% | inhibition of growth at 10 µM (SNB-19): 20.1% | inhibition of growth at 10 µM (SNB-75): 47.8% | inhibition of growth at 10 µM (U-251): < 1% | inhibition of growth at 10 µM (LOX IMVI): < 1% | inhibition of growth at 10 µM (Malme-3M): 11% | inhibition of growth at 10 µM (M14): < 1% | inhibition of growth at 10 µM (MDA-MB-435): < 1% | inhibition of growth at 10 µM (SK-MEL-28): < 1% | inhibition of growth at 10 µM (SK-MEL-5): < 1% | inhibition of growth at 10 µM (IGROV-1): 11.8% | inhibition of growth at 10 µM (OVCAR-3): < 1% | inhibition of growth at 10 µM (OVCAR-8): < 1% | inhibition of growth at 10 µM (NCI/ADR-RES): 12% | inhibition of growth at 10 µM (786-0): 11% | inhibition of growth at 10 µM (A498): 54.3% | inhibition of growth at 10 µM (ACHN): < 1% | inhibition of growth at 10 µM (RXF 393): < 1% | inhibition of growth at 10 µM (UO-31): 27.1% | inhibition of growth at 10 µM (PC-3): < 1% | inhibition of growth at 10 µM (DU-145): < 1% | inhibition of growth at 10 µM (MDA-MB-231): < 1% | inhibition of growth at 10 µM (Hs-578T): < 1% | inhibition of growth at 10 µM (BT-549): 21.8% | inhibition of growth at 10 µM (T47D): 33% | inhibition of growth at 10 µM (MDA-MB-468): < 1%
